SENP7 inh: inhibitors of human SENP7 protease. Q9BQF6. recombinant SENP7, Z-RLRGG-aminoluciferin luminescence, 40 min. inhibition, % at 5 µM. 330,000 compounds, 1.5% hits;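 active = inhibition above about 50% at the single test dose, limit read from the data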;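 note: plate controls were DMSO with enzyme for no effect and no enzyme buffer wells for full effect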
Target sequence (Q9BQF6 706-1050 limits assumed): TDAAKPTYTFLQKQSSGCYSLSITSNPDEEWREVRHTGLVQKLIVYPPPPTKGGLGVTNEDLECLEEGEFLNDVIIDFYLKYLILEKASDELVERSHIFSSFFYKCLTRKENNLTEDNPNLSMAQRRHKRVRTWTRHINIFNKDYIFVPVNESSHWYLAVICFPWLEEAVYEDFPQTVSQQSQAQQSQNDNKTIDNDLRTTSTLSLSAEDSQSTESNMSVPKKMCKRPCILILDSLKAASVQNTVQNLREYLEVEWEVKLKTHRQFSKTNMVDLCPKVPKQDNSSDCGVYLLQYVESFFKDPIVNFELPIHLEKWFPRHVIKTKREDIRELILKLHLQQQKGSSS
SENP8 block-1: SENP8 protease inhibition. 330,000 compounds, 1.2% hits. purified SENP8, Z-RLRGG-aminoluciferin cleavage, luminescence. Q96LD8. inhibition, % at 10 µM; in the data active = inhibition above about 50%
Target sequence (Q96LD8 whole entry, looked up): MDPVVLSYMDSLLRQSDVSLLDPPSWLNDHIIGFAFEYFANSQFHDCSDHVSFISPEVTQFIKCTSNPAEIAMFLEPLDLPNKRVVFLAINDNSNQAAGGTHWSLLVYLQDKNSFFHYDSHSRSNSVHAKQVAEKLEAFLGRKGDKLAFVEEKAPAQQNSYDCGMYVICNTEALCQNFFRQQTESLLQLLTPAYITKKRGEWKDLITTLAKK
SENP8 block-2: SENP8 (human) protease inhibition; Q96LD8; recombinant SENP8, Nedd8 substrate fluorescence; inhibition, % at 20 µM; 360,000 compounds, 0.64% hits; AID 602440; in the data active = inhibition mostly above about 40%, no sharp cut-off; inactive = mostly below about 27%
HSP90 refold inh: blocks HSP90-mediated luciferase refolding in reticulocyte lysate. Rabbit reticulocyte lysate, luciferase refolding luminescence, 3 h. inhibition, % at 5.6 µM. 290,000 compounds, 0.91% hits. AID 1789;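 active = inhibition above the screen-wide mean plus 3 SD, computed separately per campaign, cut at about 16% in these data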;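 note: 0% = DMSO wells and 100% = 60 µM geldanamycin wells; inhibitors lower the luminescence because luciferase stays unfolded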
SENP1 inh: blocks the human SENP1 SUMO protease catalytic domain; Q9P0U3; 360,000 compounds, 0.21% hits; inhibition, % at 10 µM; recombinant SENP1 catalytic domain, CyPet-SUMO1-YPet FRET cleavage;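 active = inhibition at least 30% at 10 µM, raw YFP signal under a set limit, fluorescence ratio 0.5 to 1.5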;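 note: 0% = enzyme with DMSO and 100% = no enzyme wells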
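system = hSENP1 catalytic domain, recombinant | reagent = SFCypet-SUMO1-SFYpet substrate at 25 nM | doses = one dose per compound, 10 µM, 0.5% DMSO | incubation = enzyme reaction for 50 min at room temperature, dark | measured by = FRET, CFP and YFP emission | controls = no-enzyme low, enzyme-DMSO high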
SENP6 inh: inhibitors of human SENP6 protease. Recombinant SENP6 catalytic domain, aminoluciferin luminescence. AID 2599. inhibition, % at 10 µM. 330,000 compounds, 1.8% hits;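 active = inhibition above about 50% at the single tested dose, limit read from the data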;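 note: plate controls were DMSO wells with enzyme for no effect and DMSO wells lacking enzyme for full effect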
SENP8 confirm: confirmation of human SENP8 protease inhibitors | shares compounds with SENP7 inh | AID 488912 | 6,200 compounds, 40% hits | Recombinant SENP8, Z-RLRGG-aminoluciferin luminescence, 60 min | inhibition, % at 12.5 µM;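 active = mean inhibition across replicates above about 50%, limit read from the data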
SENP6 confirm: human SENP6 inhibition, confirmed. shares compounds with SENP7 inh. recombinant SENP6, Z-RLRGG-aminoluciferin luminescence. inhibition, % at 12.5 µM. 6,200 compounds, 58% hits. AID 488915
SENP7 conf: confirmation of human SENP7 protease inhibitors. 6,200 compounds, 69% hits. inhibition, % at 12.5 µM. recombinant SENP7, Z-RLRGG-aminoluciferin luminescence, 40 min. shares compounds with SENP7 inh. AID 488917
Casp3 SENP sel: selectivity test for SENP inhibitors: human caspase-3 inhibition; shares compounds with SENP7 inh; purified caspase-3, Z-DEVD-aminoluciferin luminescence, 60 min; inhibition, % at 12.5 µM; 6,200 compounds, 60% hits;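 active = mean inhibition above about 50%, limit read from the data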;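 note: plate controls were enzyme with DMSO for no effect and wells without caspase-3 for full effect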
SENP luc ctr: interferes with luciferase luminescence in SENP counter-screen. AID 488919. inhibition, % at 12.5 µM. shares compounds with SENP7 inh. Pre-incubated SENP8/Z-RLRGG-aminoluciferin, luciferase luminescence interference. 6,200 compounds, 39% hits;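 active = mean inhibition above about 50% when retested at one dose, limit read from the data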;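 note: plate controls were DMSO wells with completed reaction for no effect and substrate without enzyme for full effect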
Starred values were filed as active, the others as inactive; . = not tested or not shown. The list is not random: actives were taken first. Their share in the collection is about 2.9%.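 Rule for the calls, unless noted: active = mean inhibition above about 50% in the one-dose retest (limit read from the data); inactive = the rest.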

SMILES	SENP7 inh	SENP8 block-1	SENP8 block-2	HSP90 refold inh	SENP1 inh	SENP6 inh	SENP8 confirm	SENP6 confirm	SENP7 conf	Casp3 SENP sel	SENP luc ctr
COc1ccccc1CN(C)C[C@@H]1OCc2cnnn2CCCC(=O)N([C@@H](C)CO)C[C@H]1C	.	.	6	.	1	.	.	.	.	.	.
O=C(Nc1ccccc1)Nc1ccc2ocnc2c1	76*	58*	-12	-2	2	31	4	64*	88*	84*	45
CN(C)S(=O)(=O)c1ccc(C(=O)NCCOc2ccccc2)cc1	2	1	10	3	3	-16	.	.	.	.	.
COc1cccc(NC(=O)CN2C(=O)c3cccnc3Oc3ccc(Cl)cc32)c1	-3	-5	-79	-3	-20	-5	.	.	.	.	.
CC(Oc1cc2oc(=O)c3c(c2cc1Cl)CCC3)C(=O)NCCCn1ccnc1 (stereo not given)	-8	-6	-256	-2	-3	10	.	.	.	.	.
Cc1cccc(NC(=O)c2cc(S(=O)(=O)N(C)c3ccc(F)cc3)ccc2Cl)n1	7	-1	1	.	1	9	.	.	.	.	.
COc1ccc(Nc2ccc(Nc3ccc(OC)cc3)nn2)cc1	12	-1	15	3	0	-9	.	.	.	.	.
O=C(CN1C(=O)NC2(CCOc3ccccc32)C1=O)NCc1ccccc1 (stereo not given)	11	-9	-1	.	-2	11	.	.	.	.	.
COc1ccc([N+](=O)[O-])cc1NS(=O)(=O)c1cccc(C(=O)O)c1	-4	-7	19	-5	0	-13	.	.	.	.	.
c1ccc(CCNc2ncnc3c2cnn3-c2ccccc2)cc1	0	44	8	9	1	58*	58*	51*	82*	39	37
Cc1cc(NS(=O)(=O)c2ccc(NC(=O)Nc3ccc4c(c3)OCO4)cc2)no1	47	34	13	-2	3	67*	55*	51*	82*	76*	38
CCCCN(C(=O)C1=NN(c2ccccc2)C(=O)CC1)c1c(N)n(CC(C)C)c(=O)[nH]c1=O	4	-1	-12	.	-8	-7	.	.	.	.	.
Cc1cc(C)c(C(=O)COC(=O)c2ccc(NC(=O)CC#N)cc2)cc1C	5	0	-38	3	-43	-5	.	.	.	.	.
COc1ccc(-c2csc(COC(=O)C(C)(C)C)n2)cc1	31	-4	14	-2	2	14	.	.	.	.	.
CC(/C=C1\SC(=S)N(NS(=O)(=O)c2ccc(C)cc2)C1=O)=C\c1ccccc1	13	84*	38	-4	7	-13	-9	84*	11	23	7
O=C1CSC(=S)N1/N=C/c1cc(Br)ccc1O	.	.	.	-2	.	.	.	.	.	.	.
CC(C)N(CCn1c(SCC(=O)Nc2cccnc2Cl)nc2ccccc2c1=O)C(C)C	0	-1	-64	.	2	1	.	.	.	.	.
O=C1NC(=O)/C(=C\c2ccccc2OCc2ccccc2)S1	-7	-1	-13	-2	3	3	.	.	.	.	.
Cc1cc2ncn(S(=O)(=O)c3ccc(S(N)(=O)=O)cc3)c2cc1C	.	.	5	.	-2	.	.	.	.	.	.
COc1ccc(C(=O)Nc2nc3ccccc3s2)c(OC)c1	101*	98*	-171	91*	-1	97*	88*	100*	103*	98*	33
CCOC(=O)c1sc(=NC(=O)c2ccccc2)n(C)c1C	54*	34	-192	-8	0	-30	18	14	15	12	4
COc1ccc(Cn2c(/C=C/c3ccccc3)nc3ccccc32)cc1	88*	81*	-300	-2	-2	89*	90*	91*	99*	71*	34
O=c1[nH]c(N2CCOCC2)cc2ccccc12	96*	87*	-498	.	-59	91*	46	76*	61*	37	7
O=C(OCC(=O)N1CCC(c2ccccc2)=N1)c1ccc([N+](=O)[O-])s1	15	63*	25	.	2	56*	37	74*	26	9	7
CCCC[C@@H]1CNC(=O)C(=O)N1CCc1cccc(F)c1	.	.	7	.	-1	.	.	.	.	.	.
SMILES	SENP7 inh	SENP8 block-1	SENP8 block-2	HSP90 refold inh	SENP1 inh	SENP6 inh	SENP8 confirm	SENP6 confirm	SENP7 conf	Casp3 SENP sel	SENP luc ctr
Cc1cc(C)c(NC(=O)CSc2nnc(-c3ccncc3)n2Cc2ccco2)c(C)c1	70*	-7	11	1	1	-27	7	8	1	4	2
COc1cc2cc(NC(C)=O)cc(NCc3ccccc3)c2cc1OC	47	70*	-313	-3	-2	75*	10	31	13	6	-7
O=C(Nc1nc2c(F)cc(F)cc2s1)c1ccccn1	93*	64*	-8	2	-8	70*	61*	69*	31	79*	14
O=C1/C(=N\S(=O)(=O)c2cccs2)C([n+]2ccc(CCCc3ccccc3)cc2)=C([O-])c2ccccc21	21	39	32	6	3	60*	-10	28	5	-1	-11
O=C(c1ccc(F)cc1F)N1CCN(c2n[nH]c(=O)[nH]c2=O)CC1	-4	-3	25	-5	1	-4	.	.	.	.	.
Cc1cccc(NC(=O)c2ccc3ccccc3n2)c1C	77*	65*	20	-4	1	88*	13	84*	97*	72*	58*
Cc1nc2cc(-c3ccc(Br)cc3)[nH]n2c(=O)c1Cl	27	75*	-3	-2	-2	82*	0	2	3	11	10
O=C(O)c1ccc(/C=N/Nc2nc3ccccc3[nH]2)cc1	58*	49	-193	4	-5	-3	14	17	46	33	4
O/N=C/c1ccc(OCc2ccccc2)c(Cl)c1	59*	64*	7	0	3	86*	8	72*	90*	41	76*

Bioassay records deposited in PubChem BioAssay by several laboratories.
